The source of these data is ChEMBL document CHEMBL4819027, “Design, synthesis and biological evaluation of novel 2-(4-(1H-indazol-6-yl)-1H-pyrazol-1-yl)acetamide derivatives as potent VEGFR-2 inhibitors” (Eur J Med Chem, 2021).

Assay [1] concerns HGC-27. Kind of assay: Induction of apoptosis in human HGC-27 cells assessed as early apoptotic cells level at 5 uM incubated for 24 hrs by propidium iode and annexin V-FITC staining based flow cytometry (reference value: 1.48%). The format is functional.
In assay [2] the test system is HUVEC. Kind of assay: Cytotoxicity against human HUVEC cells assessed as inhibition of cell growth incubated for 72 hrs by MTT assay. The class given is cell-based. An outline of the steps: (§1)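 Log-phase cells were seeded at 5 × 10³ per well and attached 24 h. HT-29 and GES-1 were grown in DMEM-based medium, A549/HepG2/HGC-27 in RPMI-1640, HUVEC in ECM with ECGS; all media had 10% FBS. Cells were exposed to graded compound concentrations for 72 h at 37 °C. MTT (5 mg/mL stock) was added for 4 h, formazan dissolved in DMSO, and A490 read. IC50 was obtained by nonlinear sigmoidal regression; mean ± S.E. of three experiments.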

For a further assay, the system named is HT-29. Kind of assay: Antiproliferative activity against human HT-29 cells assessed as cell growth inhibition after 72 hrs by MTT assay. The class given is functional, cell-based. The conditions noted are these: HT-29, 72 h. In outline:
as §1
On the technique in general: Formazan colour is commonly taken as a measure of viable cells.

The test system of the next assay is GES1. Kind of assay: Cytotoxicity against human GES-1 cells assessed as inhibition of cell growth incubated for 72 hrs by MTT assay. The format is cell-based. The conditions noted are these: GES1, 72 h. An outline of the steps: as §1
The next assay deals with HepG2. Kind of assay: Antiproliferative activity against human HepG2 cells assessed as cell growth inhibition after 72 hrs by MTT assay. The format is functional, cell-based. The conditions noted are these: HepG2, 72 h. An outline of the steps: as §1
A further assay deals with A549. Kind of assay: Antiproliferative activity against human A549 cells assessed as cell growth inhibition after 72 hrs by MTT assay. The class given is functional, cell-based. Particulars: A549, 72 h. In outline: as §1
In assay [3] the test system is HGC-27. Kind of assay: Induction of apoptosis in human HGC-27 cells assessed as late apoptotic cells level at 5 uM incubated for 24 hrs by propidium iode and annexin V-FITC staining based flow cytometry (reference value: 0.86%). The format is functional. In general terms: Flow cytometry measures light scatter and fluorescence of single cells or particles in a stream.

Assay [4] has as its system HGC-27. Put plainly: Induction of apoptosis in human HGC-27 cells assessed as necrotic cells level at 5 uM incubated for 24 hrs by propidium iode and annexin V-FITC staining based flow cytometry (reference value: 1.64%). The class given is functional.
In assay [5] the test system is HGC-27. Put plainly: Antiproliferative activity against human HGC-27 cells assessed as cell growth inhibition after 72 hrs by MTT assay. The format is functional, cell-based. The conditions noted are these: HGC-27, 72 h. In outline:
as §1

For assay [6], the system named is HGC-27. Put plainly: Induction of apoptosis in human HGC-27 cells assessed as viable cells level at 5 uM incubated for 24 hrs by propidium iode and annexin V-FITC staining based flow cytometry (reference value: 96.0%). The format is functional.
In assay [7] the test system is HUVEC. Put plainly: Antiangiogenic activity against HUVEC cells assessed as reduction in VEGF-induced tube formation tube formation incubated for 12 hrs by matrigel-based assay. The format is functional, cell-based. The conditions noted are these: Homo sapiens. An outline of the steps: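 HUVECs at 4 × 10⁵ cells/mL seeded on Matrigel that had been polymerized 1 h at 37 °C. Cells were stimulated with 20 ng/mL VEGF and treated with compound (1, 2.5, 5 and 10 μM) or 0.1% DMSO vehicle for 12 h at 37 °C. Tubes were imaged by inverted microscopy. Tube length, surface area and branch points were quantified as pixel area.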

For assay [8], the system named is HGC-27. Kind of assay: Induction of apoptosis in human HGC-27 cells assessed as total apoptotic cells level at 5 uM incubated for 24 hrs by propidium iode and annexin V-FITC staining based flow cytometry. The class given is functional.

SMILES strings stand for the structures.

A word on the IC50: it is the concentration at which inhibition is half-maximal. As to `CNC(=O)c1cc(Oc2ccc(NC(=O)Nc3ccc(Cl)c(C(F)(F)F)c3)cc2)ccn1` [SORAFENIB], the Activity in the assay on HGC-27 [1] worked out at 6.91%; in the assay on HGC-27 [3], 18.5%; in the assay on HGC-27 [4], 24%; in the assay with HGC-27 [6], 50.6%; in the assay on HGC-27 [8], 25.41%. For the same compound, the IC50 in the assay with HUVEC [2] is 8.33 µM; in the assay with HT-29 it was 5.57 µM; in the assay with GES1, 9.59 µM; in the assay with HepG2 it was 6.18 µM; in the assay with A549, 5.13 µM; in the assay on HGC-27 [5] it was 5.22 µM. For the same compound, the inhibition entry in the assay with HUVEC [7] is “Dose-Dependent Effect”.
